Test results reported in ChEMBL document CHEMBL2163334, “Discovery of highly potent and selective pan-Aurora kinase inhibitors with enhanced in vivo antitumor therapeutic index” (J Med Chem, 2012).
Calls of active or inactive are those of the source. The calls are words filed in the database; no cut-off is given here.

Legend:
[1] = Clearance in athymic Nu/Nu rat at 5 mg/kg, iv administered using TPPW as vehicle; type: ADME, organism-based; design: dose 5 mg/kg, route intravenous; details: in vivo
How it was run: (§1)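 Plasma from K3 EDTA blood at 5, 15, 30 min, 1, 2, 4, 6, 24 h; acetonitrile extraction with internal standard, LC-MS/MS on C8 column, 5-95% ACN gradient with 0.05% formic acid.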

[2] = Clearance in athymic Nu/Nu rat at 50 mg/kg, iv administered using TPPW as vehicle; type: ADME, organism-based; design: dose 50 mg/kg, route intravenous; details: in vivo; how it was run: as §1
HCT-116 [3] = assay: Antitumor activity against human HCT116 cells xenografted in athymic nude rat assessed as tumor growth inhibition at 5 mg/kg, iv administered every other day from day 10 post tumor-injection for 3 weeks relative to vehicle treated control; type: functional; details: read-out: TGI
How it was run: (§2)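 Subcutaneous flank HCT-116 xenografts in nude rats; at Day 1 groups of 10 with mean tumor 301-306 mm³. Tail-vein iv in TPPW (2% Tween-80, 5% propylene glycol, 10% PG-400, 83% water) at 10 mL/kg, weight-adjusted: days 1,3,5,8,10,12,15,17,19 or days 1-4, 8-11, 15-18. Irinotecan control 100 mg/kg ip weekly ×3.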

HCT-116 [4] = assay: Antiproliferative activity against human HCT116 cells after 72 hrs by BrdU-based ELISA; type: functional, cell-based; details: HCT-116, 72 h
How it was run: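 HCT-116 cells in McCoy's 5A with 10% FBS and pen/strep, seeded 800 cells/well, left overnight at 37 °C, 5% CO2. Nine-point 3-fold serial dilutions in DMSO added for 72 h; BrdU colorimetric ELISA read at 450 and 690 nm. IC50 is the concentration halving proliferation; duplicate runs averaged.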

[5] = AUC (0 to infinity) in Nu/Nu rat at 15 mg/kg, iv administered using TPPW as vehicle; type: ADME, organism-based; design: dose 15 mg/kg, route intravenous, time infinity; details: plasma; how it was run: as §1
Aurora kinase B [6] = target: T1, Aurora kinase B (Homo sapiens, UniProt Q96GD4); assay: Inhibition of Aurora kinase B in human HCT116 cells assessed as induction of 8N polyploidy; type: cell-based; details: HCT-116
T1 sequence (Q96GD4 whole entry): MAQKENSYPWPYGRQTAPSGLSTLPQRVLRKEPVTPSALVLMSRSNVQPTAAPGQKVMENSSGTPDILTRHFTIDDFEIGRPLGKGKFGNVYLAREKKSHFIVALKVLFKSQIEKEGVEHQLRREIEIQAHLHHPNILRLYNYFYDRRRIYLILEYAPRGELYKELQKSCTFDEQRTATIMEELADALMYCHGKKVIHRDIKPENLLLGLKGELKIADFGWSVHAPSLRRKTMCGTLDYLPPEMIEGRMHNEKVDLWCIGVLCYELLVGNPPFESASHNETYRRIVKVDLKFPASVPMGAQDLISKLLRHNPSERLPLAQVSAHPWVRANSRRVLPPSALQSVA

Aurora kinase C = target: T2, Aurora kinase C (Homo sapiens, UniProt Q9UQB9); assay: Binding affinity to Aurora kinase C
T2 sequence (Q9UQB9 whole entry): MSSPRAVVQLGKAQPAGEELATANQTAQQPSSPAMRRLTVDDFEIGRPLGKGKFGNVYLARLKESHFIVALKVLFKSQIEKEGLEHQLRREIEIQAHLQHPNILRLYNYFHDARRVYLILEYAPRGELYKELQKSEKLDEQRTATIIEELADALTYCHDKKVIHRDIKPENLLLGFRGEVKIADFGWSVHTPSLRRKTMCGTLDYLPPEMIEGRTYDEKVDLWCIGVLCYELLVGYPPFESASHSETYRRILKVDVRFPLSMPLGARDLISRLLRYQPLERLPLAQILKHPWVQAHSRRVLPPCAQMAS

[7] = Half life in Nu/Nu rat at 15 mg/kg, iv administered using TPPW as vehicle; type: ADME, organism-based; design: dose 15 mg/kg, route intravenous; details: in vivo; how it was run: as §1
[8] = AUC (0 to infinity) in Sprague-Dawley rat at 1 mg/kg, iv administered using PEG400/water as vehicle; type: ADME, organism-based; design: time infinity, dose 1 mg/kg, route intravenous; details: plasma
How it was run: (§3)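 SD rats fasted overnight, given 1 mg/kg iv in PEG400/water (3:1, v/v); three per arm. Blood into K3 EDTA at 5, 15, 30 min, 1, 2, 4, 6, 24 h, spun at 4 °C; plasma extracted with six volumes acetonitrile plus internal standard and quantified by LC-MS/MS (C8 column, formic acid/ACN gradient).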

[9] = Clearance in athymic Nu/Nu rat at 15 mg/kg, iv administered using TPPW as vehicle; type: ADME, organism-based; design: dose 15 mg/kg, route intravenous; details: in vivo; how it was run: as §1
HCT-116 [10] = assay: Antitumor activity against human HCT116 cells xenografted in athymic nude rat assessed as tumor growth inhibition at 5 mg/kg, iv administered QD for 4 days per week followed by 3 days off per week for 3 weeks; type: functional, organism-based; design: dose 5 mg/kg; how it was run: as §2
[11] = Volume of distribution in Nu/Nu rat at 5 mg/kg, iv administered using TPPW as vehicle; type: ADME, organism-based; design: dose 5 mg/kg, route intravenous; details: in vivo; how it was run: as §1
[12] = Volume of distribution in Nu/Nu rat at 15 mg/kg, iv administered using TPPW as vehicle; type: ADME, organism-based; design: dose 15 mg/kg, route intravenous; details: in vivo; how it was run: as §1
[13] = Volume of distribution in Sprague-Dawley rat at 1 mg/kg, iv administered using PEG400/water as vehicle; type: ADME, organism-based; design: dose 1 mg/kg, route intravenous; details: in vivo; how it was run: as §3
HCT-116 [14] = assay: Antitumor activity against human HCT116 cells xenografted in iv dosed athymic nude rat assessed as tumor growth inhibition administered every other day from day 10 post tumor-injection for 3 weeks relative to vehicle treated control; type: functional, organism-based; how it was run: as §2
HCT-116 [15] = assay: Antitumor activity against human HCT116 cells xenografted in athymic nude rat assessed as tumor stasis at 20 mg/kg, iv administered every other day from day 10 post tumor-injection for 3 weeks […]; type: functional, organism-based; design: dose 20 mg/kg
How it was run: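 HCT-116 flank xenografts in nude rats, groups of 10 at mean 301-306 mm³; iv tail-vein dosing in TPPW at 10 mL/kg on days 1,3,5,8,10,12,15,17,19; tumors followed after dosing stopped, study ending day 42 or day 60.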

[16] = Protein binding in plasma; type: ADME, cell-free; details: read-out: PPB
Rattus norvegicus [17] = assay: Toxicity in athymic nude rat bearing human HCT116 cells assessed as adverse effects at 2.5 mg/kg, iv administered QD for 4 days per week followed by 3 days off per week for 3 weeks; type: organism-based, HCT-116; design: dose 2.5 mg/kg, route intravenous; details: in vivo; how it was run: as §2
[18] = Half life in Nu/Nu rat at 50 mg/kg, iv administered using TPPW as vehicle; type: ADME, organism-based; design: dose 50 mg/kg, route intravenous; details: in vivo; how it was run: as §1
Aurora kinase A [19] = target: T3, Aurora kinase A (Homo sapiens, UniProt O14965); assay: Inhibition of Aurora kinase A autophosphorylation in human HEK293 cells after 2 hrs by phosphor antibody readout assay; type: cell-based
T3 sequence (O14965 whole entry): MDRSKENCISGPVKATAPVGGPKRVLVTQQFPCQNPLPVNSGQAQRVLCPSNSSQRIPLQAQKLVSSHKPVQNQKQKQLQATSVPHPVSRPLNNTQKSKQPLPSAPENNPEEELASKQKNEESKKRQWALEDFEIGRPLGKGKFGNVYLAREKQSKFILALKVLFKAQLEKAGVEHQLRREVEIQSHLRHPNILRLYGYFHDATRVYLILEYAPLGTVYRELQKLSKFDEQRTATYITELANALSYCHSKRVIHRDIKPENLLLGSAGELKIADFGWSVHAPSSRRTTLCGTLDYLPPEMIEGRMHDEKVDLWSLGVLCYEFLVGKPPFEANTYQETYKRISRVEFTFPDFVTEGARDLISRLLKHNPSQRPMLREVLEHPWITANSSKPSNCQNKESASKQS

Aurora kinase B [20] = target: T1, Aurora kinase B; assay: Binding affinity to Aurora kinase B catalytic domain by competition binding assay
HCT-116 [21] = assay: Antitumor activity against human HCT116 cells xenografted in athymic nude rat assessed as tumor growth inhibition at 10 mg/kg, iv administered every other day from day 10 post tumor-injection for 3 weeks relative to vehicle treated control; type: functional; details: read-out: TGI; how it was run: as §2
HCT-116 [22] = assay: Antitumor activity against human HCT116 cells xenografted in athymic nude rat assessed as tumor growth inhibition at 10 mg/kg, iv administered QD for 4 days per week followed by 3 days off per week for 3 weeks; type: functional, organism-based; design: dose 10 mg/kg; how it was run: as §2
Rattus norvegicus [23] = assay: Toxicity in athymic nude rat bearing human HCT116 cells assessed body weight loss up to 20 mg/kg, iv administered every other day from day 10 post tumor-injection for 3 weeks; type: organism-based, HCT-116; design: dose 20 mg/kg, route intravenous; details: in vivo, 504 h; how it was run: as §2
Aurora kinase A [24] = target: T3, Aurora kinase A; assay: Binding affinity to Aurora kinase A catalytic domain by competition binding assay

clearance [1]: 19.2 mL/min/kg
clearance [2]: 5.23 mL/min/kg
IC50 (HCT-116 [4]): 1.2 nM
AUC(0-inf) [5]: 34.4 µM·h
inhibition (Aurora kinase B [6]): Dose-dependent effect
Kd (Aurora kinase C): < 10 nM
half-life [7]: 3.7 h
AUC(0-inf) [8]: 1.4 µM·h
clearance [9]: 12.5 mL/min/kg
Vd [11]: 0.7 L/kg
Vd [12]: 0.8 L/kg
Vd [13]: 7 L/kg
fraction unbound [16]: 0.01
half-life [18]: 2.9 h
IC50 (Aurora kinase A [19]): 1 nM
Kd (Aurora kinase B [20]): 1.7 nM
Kd (Aurora kinase A [24]): 5.8 nM
Structure (SMILES): Cc1cc(Nc2nc(Sc3ccc(NC(=O)CN4CC[C@@H](C(=O)N5CCC(F)(F)C5)C4)cc3)nn3cccc23)n[nH]1
inhibition in vivo at 5 mg/kg (HCT-116 [3]): 45%
TGI (HCT-116 [10]): Active
TGI (HCT-116 [14]): Active
Activity (HCT-116 [15]): Active
Activity (Rattus norvegicus [17]): Non-toxic
inhibition in vivo at 10 mg/kg (HCT-116 [21]): 60%
TGI (HCT-116 [22]): Active
Activity (Rattus norvegicus [23]): Non-toxic
